Rows were chosen to be rich in hits. Some 8.7% of all compounds tested hit in one or more screens of this group.
Cav32 inh = blocks human Cav3.2 T-type calcium channel; actives 4% (n = 100,000); O95180; B-score at 10 µM; Cav3.2-expressing cells, Fluo-4 calcium fluorescence FDSS; hits give low values;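 active = single-dose well whose peak fluorescence ratio is a statistical outlier from its plate by either plate-standardised score or position-corrected B-score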
Target sequence (O95180 whole entry, looked up): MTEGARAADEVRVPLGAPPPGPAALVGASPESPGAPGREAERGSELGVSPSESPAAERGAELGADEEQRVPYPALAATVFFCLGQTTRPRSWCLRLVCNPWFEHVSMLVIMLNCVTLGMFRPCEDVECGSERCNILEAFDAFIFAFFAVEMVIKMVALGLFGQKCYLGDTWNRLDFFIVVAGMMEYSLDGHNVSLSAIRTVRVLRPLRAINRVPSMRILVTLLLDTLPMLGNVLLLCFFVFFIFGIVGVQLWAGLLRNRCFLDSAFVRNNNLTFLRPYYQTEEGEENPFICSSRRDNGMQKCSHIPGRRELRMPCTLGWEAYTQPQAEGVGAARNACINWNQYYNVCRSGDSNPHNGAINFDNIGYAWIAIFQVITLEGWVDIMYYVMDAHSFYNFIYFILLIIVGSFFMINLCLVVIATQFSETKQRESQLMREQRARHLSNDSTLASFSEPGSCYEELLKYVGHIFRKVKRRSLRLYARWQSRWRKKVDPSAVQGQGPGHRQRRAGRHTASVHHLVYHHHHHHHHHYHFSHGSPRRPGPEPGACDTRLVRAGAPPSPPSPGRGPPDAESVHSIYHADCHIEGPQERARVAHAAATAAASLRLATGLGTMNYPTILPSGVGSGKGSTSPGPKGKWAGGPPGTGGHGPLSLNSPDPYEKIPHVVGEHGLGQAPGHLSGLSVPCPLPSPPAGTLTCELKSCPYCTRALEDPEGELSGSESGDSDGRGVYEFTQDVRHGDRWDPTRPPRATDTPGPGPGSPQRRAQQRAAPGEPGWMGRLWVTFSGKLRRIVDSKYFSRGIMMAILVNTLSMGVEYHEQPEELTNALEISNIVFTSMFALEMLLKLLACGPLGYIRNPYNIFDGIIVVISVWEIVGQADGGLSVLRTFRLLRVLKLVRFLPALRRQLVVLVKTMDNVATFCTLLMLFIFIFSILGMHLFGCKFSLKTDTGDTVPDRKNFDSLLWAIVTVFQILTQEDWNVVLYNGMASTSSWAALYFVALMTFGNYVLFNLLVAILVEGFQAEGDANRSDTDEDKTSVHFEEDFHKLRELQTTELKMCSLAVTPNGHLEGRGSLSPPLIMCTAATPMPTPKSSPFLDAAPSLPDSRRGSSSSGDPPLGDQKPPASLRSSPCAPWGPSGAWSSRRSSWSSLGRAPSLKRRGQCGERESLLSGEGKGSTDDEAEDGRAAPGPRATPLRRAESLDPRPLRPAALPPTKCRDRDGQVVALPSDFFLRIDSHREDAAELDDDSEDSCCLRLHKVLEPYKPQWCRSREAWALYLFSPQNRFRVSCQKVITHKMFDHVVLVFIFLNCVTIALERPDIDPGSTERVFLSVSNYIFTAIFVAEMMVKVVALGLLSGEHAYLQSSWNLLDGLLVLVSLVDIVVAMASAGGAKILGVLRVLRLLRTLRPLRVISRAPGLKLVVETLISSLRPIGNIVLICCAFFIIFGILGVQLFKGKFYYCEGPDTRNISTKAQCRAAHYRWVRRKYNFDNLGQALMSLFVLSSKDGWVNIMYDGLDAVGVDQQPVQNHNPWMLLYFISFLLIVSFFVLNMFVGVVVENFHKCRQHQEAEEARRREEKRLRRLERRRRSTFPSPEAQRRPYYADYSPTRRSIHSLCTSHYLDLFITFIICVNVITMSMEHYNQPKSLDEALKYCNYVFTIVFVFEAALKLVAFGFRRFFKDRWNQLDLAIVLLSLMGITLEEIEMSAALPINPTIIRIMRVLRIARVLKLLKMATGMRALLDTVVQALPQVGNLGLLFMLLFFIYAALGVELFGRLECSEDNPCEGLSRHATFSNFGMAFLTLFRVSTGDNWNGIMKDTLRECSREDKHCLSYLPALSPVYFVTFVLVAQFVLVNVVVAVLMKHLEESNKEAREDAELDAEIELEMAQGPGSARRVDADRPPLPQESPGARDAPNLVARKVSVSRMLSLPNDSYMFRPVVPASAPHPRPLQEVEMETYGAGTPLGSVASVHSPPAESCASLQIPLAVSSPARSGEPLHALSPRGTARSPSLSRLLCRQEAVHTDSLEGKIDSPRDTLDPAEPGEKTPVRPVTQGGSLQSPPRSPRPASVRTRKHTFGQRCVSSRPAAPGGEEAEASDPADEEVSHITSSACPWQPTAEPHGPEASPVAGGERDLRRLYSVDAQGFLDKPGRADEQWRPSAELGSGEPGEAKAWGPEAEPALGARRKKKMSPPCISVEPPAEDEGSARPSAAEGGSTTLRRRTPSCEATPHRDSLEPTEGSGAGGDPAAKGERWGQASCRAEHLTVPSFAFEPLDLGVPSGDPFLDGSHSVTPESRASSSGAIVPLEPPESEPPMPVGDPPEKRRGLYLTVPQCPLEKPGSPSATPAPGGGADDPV
E coli WT exp = E. coli BW25113 growth inhibition, expanded screen; OD600 absorbance; growth inhibition, % at 100 µM; actives 0.15% (n = 98,000);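 active = growth inhibition above about 50% at one test dose, limit read from the data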;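 note: growth measured after 20 h incubation at 37 °C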
PostGolgi ctrl = growth of the yeast control strain, post-Golgi counter-screen | inhibition, % at 10 µM | actives 5% (n = 98,000) | efflux-deficient yeast background strain, growth absorbance A615, 16 h
PTK2B oligo ant = antagonists of human Pyk2 oligomerization | z-score (the deposit names both 25 µM and 10 µM) | AID 1347419 | Q293 cells, Pyk2 FERM NanoBiT luminescence; hits give low values | actives 0.83% (n = 99,000) | Q14289;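 active = Z-score of -3 or lower, scaled per plate to the spread of control and sample wells; inactive = z-score above -3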;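 note: negative z-score means lost luminescence so less FERM oligomerization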
PostGolgi yeast = growth inhibition of a yeast mutant, post-Golgi transport screen; post-Golgi transport phenotypic cell assay; inhibition, % at 10 µM; actives 0.9% (n = 98,000); AID 739;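 note: yeast cells grown in 1536-well plates; yeast grown about 18 h at 30C before absorbance read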
Ecoli tolC = blocks growth of E. coli BW25113 tolC mutant; OD615; growth inhibition, % at 10 µM (by protocol); actives 2.2% (n = 65,000);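 active = growth inhibition at or above a cutoff equal to the mean over every tested compound plus 3 SD, cut at about 60% in these data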;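 note: growth measured after 20 h incubation at 37 °C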
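System: E. coli ΔtolC::kan strain BW25113; Buffer or medium: LB broth supplemented with 50 µg/mL kanamycin; Compound: 10 µM final, single dose; Incubation: bacterial growth with compound for 20 h at 37 °C; Signal: A615 absorbance measurement; Evaluation: growth inhibition in percent.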
* = called active by the depositor; · = not tested or not shown. Cut-off read from the data, not from the text of the source, unless noted: active = inhibition above about 30%; inactive = the rest.

SMILES	Cav32 inh	E coli WT exp	PostGolgi ctrl	PTK2B oligo ant	PostGolgi yeast	Ecoli tolC
CCN1CCN(Cc2c(O)c(Cl)cc3c(C)cc(=O)oc23)CC1	0.79	-4	2	0.01	-18	-2
CC(C)(C)NC(=O)CN(Cc1cccs1)C(=O)c1csnn1	0.38	-4	31*	0.8	-10	-16
O=c1c2c([nH]c3ccc(Br)cc13)CCCC2	-0.073	·	·	-1.1	·	3
CCOC(=O)C1=C(C)N=C2SC(C)C(=O)N2C1c1cccc(F)c1 (stereo not drawn)	-6.5*	-3	9	-2.2	-9	7
Cc1ccc(N(C)C(=O)c2ccc3c(Cl)c4c(nc3c2)CCC4)cc1C	-5.5*	·	·	·	·	·
Cc1cc(/C=N/NC(=O)Cn2c3ccccc3c(=O)c3ccccc32)c(C)n1-c1ccccc1	·	-13	15	·	-7	·
Cc1cccc(-c2c3c(=O)n(C)c(=O)n(C)c3cn2C2CCCCC2)c1	0.64	-1	28	-1.9	76*	·
C(=C\c1ccccc1)/CSc1nnc(-c2cnccn2)n1Cc1ccco1	-3.5*	-20	28	1.1	1	27
COC(=O)Cn1cc(/C=N/NC(=O)c2ccc(C#N)cc2F)c2ccccc21	0.034	0	40*	0.29	2	·
Cc1cc(C)n(-c2nc(Nc3ccccc3C)nc(-n3nc(C)cc3C)n2)n1	-1.5	-8	53*	·	8	·
CC1CCN(C(=O)c2cc(F)c(F)cc2Cl)CC1	0.84	·	·	-0.44	·	·
COCCn1c(C)cc(C(=O)CSc2nc3ccccc3c(=O)[nH]2)c1C	-0.064	2	8	0.07	2	2
CCCc1ccc(Oc2cn[nH]c2-c2ccc(O)c(C)c2O)cc1	-2.7	12	92*	-3.5*	80*	100*
C=CCNC(=O)c1cc(Cl)ccc1Cl	0.19	9	4	1.3	-2	·
CN1C(=O)c2cccc3c(S(=O)(=O)NCc4ccco4)ccc1c23	0.99	-1	4	0.18	-6	16
COc1c(-c2ccc(O)cc2)oc2cc(O)cc(O)c2c1=O	-0.76	·	·	·	·	·
CC1=C(C(=O)OC(C)C)C(c2ccc(Br)s2)NC(=O)N1C (stereo not drawn)	-4.4*	4	-2	-0.08	1	16
CN1C(=O)C2(c3ccccc31)N(C)CC(c1ccccc1)C21SC(=S)N(Cc2ccco2)C1=O (stereo not drawn)	-2.2	-1	13	-1.2	-8	·
CCOc1ccccc1C1NC(=O)NC(C)=C1C(=O)OC1CCCC1C (stereo not drawn)	-5.3*	3	8	-1.3	9	42
CCc1cccc2c(C#N)cn(CC(=O)NCc3ccco3)c12	-2	-1	10	0.22	-4	1
CCOn1c(=O)c(-c2cccs2)[n+]([O-])c2ccccc21	-1.2	-2	42*	-0.83	-5	·
CC1CC(C)CN(C(=O)c2ccccc2Nc2ccc(SC(F)F)cc2)C1 (stereo not drawn)	-4.2*	1	9	-1.4	-6	·
CCN(CC)c1cc(C)c2cc(NC(=O)c3ccc(Br)o3)ccc2n1	-0.39	2	6	0.66	-11	·
O=C(Nc1nc(-c2cccs2)cs1)c1cccc(S(=O)(=O)N2CCCCC2)c1	-9.2*	-9	11	-1.2	5	28
COC(=O)C1=CNC=C(C(=O)OC)C1c1ccccc1Cl	-0.32	3	7	-2.1	2	9
SMILES	Cav32 inh	E coli WT exp	PostGolgi ctrl	PTK2B oligo ant	PostGolgi yeast	Ecoli tolC
c1ccc(-c2nc(NCC3CCCO3)c3oc4ccccc4c3n2)cc1 (stereo not drawn)	0.11	-24	53*	-0.71	2	·
COc1ccc(COC(=O)NNC(=O)c2ccccc2Cl)cc1	0.26	4	6	-0.32	13	·
COc1cc(Nc2nc(SCC#N)nc3ccccc23)cc(OC)c1OC	0.21	8	-1	-0.13	7	-2
O=C(Nc1cccc(-c2cnc3ccccc3n2)c1)c1cccc(NC(=O)c2ccco2)c1	-3.5	-1	-1	-4.4*	2	·
Cc1ccccc1C(C(=O)NCc1ccco1)N(CC1CCCO1)C(=O)Cn1nnc2ccccc21 (stereo not drawn)	-3.8*	-10	-2	-0.06	-4	12
Cc1cc2c(s1)CCCCC(=O)N2	0.23	4	2	0.86	4	-14
COc1cccc(CNCC(=O)N2C(C)CCCC2C)c1 (stereo not drawn)	0.26	-5	14	-0.01	6	-15
O=C(CCC(=O)c1ccc(F)cc1)Nc1cc(Cl)cc(Cl)c1	-0.47	-9	7	-0.61	4	·
CC(NC(=O)Cc1ccccc1)c1nc2ccccc2[nH]1 (stereo not drawn)	-0.074	-10	33*	·	-3	-7
CN(c1cccc(NC(=O)CN2C(=O)c3ccccc3S2(=O)=O)c1)S(C)(=O)=O	1.1	2	33*	-0.1	6	-4
CCCC(=O)CN1C(=O)C2(OCCO2)c2ccccc21	0.0084	-2	7	-0.01	-3	-16
COc1ccc(NC(=O)CSc2nnc(Cc3cccn3C)n2-c2ccc(F)cc2)cc1	-2.9	6	5	·	9	1
CCCCn1c(CN2CCN(c3cccc(Cl)c3)CC2)nc2c1c(=O)n(C)c(=O)n2C	-6.9*	8	19	0.46	-4	31
Cc1cccc(C)c1NC(=O)C(c1cccs1)N(Cc1ccco1)C(=O)Cn1nnc2ccccc21 (stereo not drawn)	-2	-12	18	-0.7	-4	64*
O=C(NCc1ccc(F)cc1)C1CCC(=O)N1C1CCCCC1 (stereo not drawn)	0.0018	7	35*	0.49	-3	2
COc1cccc(-c2nc(SC)nc3sc(C(=O)NC(C)(C)C)c(N)c23)c1	-0.61	·	·	·	·	·
COc1ccccc1NC(=O)N1CCN(c2ccc(F)cc2)CC1	1.3	·	·	0.51	·	·
CN(CC1CCCO1)S(=O)(=O)c1ccc(C(=O)Nc2nc(-c3ccccn3)cs2)cc1 (stereo not drawn)	-3.9	8	22	·	5	53
O=C(Cn1cnc2c(nnn2-c2ccc(F)cc2)c1=O)N1CCCC1	-2	-5	-3	-0.21	5	-1
O=C1COc2ccc(C(=O)c3ccccc3C(=O)NCc3ccco3)cc2N1	-3	1	-3	-0.55	15	·
CCCCN1CC[C@H]2C=CC[C@@H](C(=O)Nc3nccs3)[C@H]2C1=O	0.83	·	·	·	·	·
CCOC(=O)CSc1nnc(C)n1N	-0.47	-1	5	0.53	-7	2
CCCCCSc1nnc(-c2cc(Br)ccc2N)c(=O)[nH]1	-5*	5	11	1.6	1	100*
C=CCSc1nc(NC)c2sccc2n1	·	7	11	-0.27	0	·
Fc1ccc(CSc2nnc(-c3cnccn3)n2Cc2ccco2)cc1	-0.023	1	16	-0.46	7	21
CCCCCc1c(C)nc(NCc2ccccc2)[nH]c1=O	-0.98	-10	39*	-0.4	11	31
CCN(CC)S(=O)(=O)c1cccc2c(N(C)C)cccc12	-2.8	-1	17	-1.4	1	1

Bioassay records (PubChem BioAssay)
